For one data set, the target named is T1, Tyrosinase (Agaricus bisporus, UniProt O42713).
T1 sequence (O42713 whole entry): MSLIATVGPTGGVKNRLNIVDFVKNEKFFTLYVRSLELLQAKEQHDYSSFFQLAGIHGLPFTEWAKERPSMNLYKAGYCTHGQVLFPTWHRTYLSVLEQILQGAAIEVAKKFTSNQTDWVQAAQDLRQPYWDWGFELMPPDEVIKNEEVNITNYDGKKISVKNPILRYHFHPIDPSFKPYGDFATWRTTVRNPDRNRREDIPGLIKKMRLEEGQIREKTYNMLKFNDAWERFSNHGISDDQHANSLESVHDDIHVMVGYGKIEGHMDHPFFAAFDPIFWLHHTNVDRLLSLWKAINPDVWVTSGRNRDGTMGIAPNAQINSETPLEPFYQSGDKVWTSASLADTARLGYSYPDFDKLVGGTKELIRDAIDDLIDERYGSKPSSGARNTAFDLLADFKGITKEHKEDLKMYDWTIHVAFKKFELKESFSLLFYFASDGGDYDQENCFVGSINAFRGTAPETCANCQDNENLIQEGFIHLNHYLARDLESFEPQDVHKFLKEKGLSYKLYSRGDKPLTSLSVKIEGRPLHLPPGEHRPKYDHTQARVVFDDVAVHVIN
Put plainly: Inhibition of mushroom tyrosinase.

Data set [1] has as its system B16. Briefly: Antimelanogenic activity in mouse B16 cells assessed as decrease in intracellular melanin level after 4 days. The class given is functional, cell-based. As to conditions: B16, 96 h. A digest of the protocol: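 B16 cells in DMEM with 10% FBS and penicillin/streptomycin, seeded at 5000 cells/well and preincubated 24 h at 37 °C in 5% CO2. Cultured with IBMX (100 µM) with or without sample at 6.3–100 µM for 48 h, then in fresh medium under the same conditions for a further 48 h. Cells dissolved in 1 N NaOH at 90 °C for 1 h. Relative melanin read at 400 nm. Arbutin was the positive control.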

Data set [2] has as its system B16. Put plainly: Antimelanogenic activity in mouse B16 cells assessed as decrease in intracellular melanin level at IC50 after 4 days. It is filed as functional. Also noted: scale not given: the % may be the effect or the level left.
Data set [3] has as its system B16. Put plainly: Inhibition of tyrosinase expression in mouse B16 cells after 1 hr by Western blotting. The class given is functional, cell-based. In outline:
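B16 cells were treated with sample at 50 and 75 µM plus 0.1 mM IBMX, then lysed. Lysates were run on 7.5% SDS–PAGE and transferred to PVDF, which was blocked 1 h in 5% skim milk. Anti-tyrosinase (1:2000) was applied overnight and anti-β-actin (1:2000) for 1 h, followed by HRP-conjugated secondary IgG.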
(In general: In western blotting, separated proteins are transferred to a membrane and probed.)

Data set [4] relates to B16. Put plainly: Cytotoxicity against mouse B16 cells assessed as cell viability after 4 days by MTT assay. It is filed as cell-based. As to conditions: b16, 96 h. A digest of the protocol:
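B16 cells were cultured as for the melanin assay: IBMX 100 µM and sample at 6.3–100 µM for 4 days. MTT (5 mg/mL solution) was added for 2 h, and the formazan was dissolved in DMSO. Absorbance was read at 550 and 700 nm. Viability was taken from the absorbance difference between samples and controls, in triplicate.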

Calls of active or inactive are those of the source. No cut-off for these calls is given here.

One may read the IC50 as the concentration that inhibits the measured activity by half. As for `COC(=O)[C@@]12COCC[C@H]3[C@@H]1CC[N@+](C)([O-])[C@H]3c1c2[nH]c2ccccc12` [ALPNEUMINE H], the IC50 on Tyrosinase was > 100 µM.
Consider `CC[C@]12CCCN3CCc4c(n(c5ccccc45)[C@@](O)(C(=O)OC)C1)[C@@H]32` [VINCAMINE], for which the IC50 in the data set on B16 [1] was determined as 68.9 µM. In addition, the Activity with B16 [2] is <50%.
For the compound `COC(=O)C1=C2Nc3ccccc3[C@]23CCN2C[C@@H](C(C)=O)[C@H]1C[C@@H]23` [ALPNEUMINE E], the results for the half-maximal inhibitory concentration (IC50) in the data set with B16 [1] and on Tyrosinase were 71.4 µM and > 100 µM, respectively.
Consider `COC(=O)C1=C2Nc3c(O)cccc3[C@]23CCN2C[C@H](C(C)=O)[C@H]1C[C@@H]23` [ALPNEUMINE B], for which, at Tyrosinase, the half-inhibitory concentration (IC50) is > 100 µM.
Turning to `CC[C@@]12C=C(C(=O)OC)n3c4c(c5ccccc53)CCN(CCC1)[C@H]42` [APOVINCAMINE], the IC50 with B16 [1] was found to be 49.8 µM. Moreover, the Activity in the data set with B16 [2] is <50%.
As to `COC(=O)C1=C2Nc3ccccc3[C@]23CC[N+]2([O-])C[C@H](C(C)=O)[C@H]1C[C@H]32` (some centres not stated) [ALPNEUMINE C], on Tyrosinase, the IC50 is > 100 µM.
Still for that read-out and setting: then `COC(=O)C1=C2Nc3c(O)cccc3[C@]23CC[N+]2([O-])C[C@H](C(C)=O)[C@H]1C[C@H]32` (some centres not stated) [ALPNEUMINE A], with > 100 µM.
For the compound `CC[C@]12CCC[N+]3([O-])CCc4c(n(c5ccccc45)[C@@](O)(C(=O)OC)C1)[C@H]23` (some centres not stated) [ALPNEUMINE G], the IC50 with B16 [1] is 58.3 µM; against Tyrosinase, > 100 µM. Also, the result with B16 [3] was Active. Besides, the Activity result in the data set with B16 [4] was “Dose-dependent effect”; with B16 [2] it was <50%.
For `COC(=O)[C@@]12CO[C@@]3(O)[C@H]1CCN1CC[C@H]3[C@@H]1c1c2[nH]c2ccccc12` [ALPNEUMINE F], the IC50 at Tyrosinase is > 100 µM.
The same measure, in the same setting: to `COC(=O)C1=C2Nc3c(O)cccc3[C@]23CCN2C[C@@H](C(C)=O)[C@H]1C[C@@H]23` [ALPNEUMINE D] belongs > 100 µM.
